The nature of data set [1]: Binding affinity to pyridoxal-5'-phosphate assessed as PLP-amino acid Schiff base interaction at 5 mM after 1 hr by UV/vis spectroscopy. In short, it runs like this:
(§1)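 PLP and compound solutions in 100 mM phosphate buffer pH 8.0 mixed 1:1, giving 300 μM PLP and 5 mM compound final. Incubated 1 h at room temperature, then absorbance scanned from 310 to 500 nm.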

A short description of data set [2]: Inhibition of broad-range bacterial transaminase assessed as formation of L-glutamic acid at 5 mM in phosphate buffer of pH 8 treated for 15 to 20 mins before addition of substrate by HPLC analysis in presence of 10 uM PLP. In short, it runs like this: (§2)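 Enzyme in 50 mM phosphate buffer pH 8.0 with 10 μM PLP, preincubated with 5 mM inhibitor at room temperature for 15-20 min. Substrate added near KM: alanine racemase 5 mM D-alanine (L-alanine formed); SDH 50 mM L-serine (SDH partially purified, ~50%, from E. coli BL21-RIL); transaminase 5 mM L-aspartic acid plus 5 mM α-ketoglutarate. Products analysed by HPLC.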

Data set [3] deals with T1, Serine racemase (Homo sapiens) (UniProt Q9GZT4).
T1 sequence (whole entry): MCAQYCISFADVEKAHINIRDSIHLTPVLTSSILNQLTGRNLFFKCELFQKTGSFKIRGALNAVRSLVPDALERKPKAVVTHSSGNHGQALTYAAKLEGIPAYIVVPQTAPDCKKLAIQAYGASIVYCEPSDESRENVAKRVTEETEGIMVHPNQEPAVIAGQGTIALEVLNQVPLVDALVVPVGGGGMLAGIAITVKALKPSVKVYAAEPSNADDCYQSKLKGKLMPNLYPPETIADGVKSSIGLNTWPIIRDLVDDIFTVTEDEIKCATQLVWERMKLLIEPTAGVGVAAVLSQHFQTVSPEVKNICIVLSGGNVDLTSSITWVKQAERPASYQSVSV
Description: Inhibition of human recombinant serine racemase assessed as formation of D-serine at 5 mM in phosphate buffer of pH 8 treated for 15 to 20 mins before addition of substrate by HPLC analysis in presence of 10 uM PLP. In short, it runs like this: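 Recombinant human SR assayed as for mouse SR: pH 8.0 buffer with 10 μM PLP, 1 mM ATP, 1 mM MgCl2, 5 mM DTT, 5 mM L-serine and 5 mM compound. Incubated 30 min at 37 C, stopped with HClO4; D-serine measured by HPLC.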

The nature of data set [4]: Binding affinity to pyridoxal-5'-phosphate assessed as formation of PLP-aldimine by NMR spectroscopy. In short, it runs like this:
(§3)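 Compound and PLP solutions prepared in 100 mM phosphate buffer in D2O, pD held near 8.0; chemical shifts followed by NMR after mixing.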

Data set [5] is described as follows: Binding affinity to 4-5 mM pyridoxal-5'-phosphate assessed as formation of PLP-aldimine by ESI-MS analysis. The procedure, abridged: (§4)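 Compound weighed into PLP stock at about 1:1 molar ratio with PLP, with or without 200 mM ammonium sulfate pH 8.0. Mixture diluted 40- to 100-fold in water and analysed by ESI-MS in negative ion mode.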
Data set [6] addresses T2, L-serine dehydratase/L-threonine deaminase (Rattus norvegicus) (UniProt P09367).
T2 sequence (whole entry): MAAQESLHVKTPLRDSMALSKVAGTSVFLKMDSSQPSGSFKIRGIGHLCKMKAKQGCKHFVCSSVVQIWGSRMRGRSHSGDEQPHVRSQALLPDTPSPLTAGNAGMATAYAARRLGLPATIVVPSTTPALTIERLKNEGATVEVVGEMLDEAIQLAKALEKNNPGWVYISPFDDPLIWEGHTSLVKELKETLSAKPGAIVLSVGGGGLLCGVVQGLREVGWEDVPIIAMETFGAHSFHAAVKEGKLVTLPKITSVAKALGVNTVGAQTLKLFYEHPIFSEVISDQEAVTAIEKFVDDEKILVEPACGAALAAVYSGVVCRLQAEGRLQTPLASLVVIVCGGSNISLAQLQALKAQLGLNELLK
In words: Inhibition of rat SDH expressed in Escherichia coli BL21-RIL assessed as formation of pyruvate at 5 mM in phosphate buffer of pH 8 treated for 15 to 20 mins before addition of substrate by HPLC analysis in presence of 10 uM PLP. The procedure, abridged:
as §2

Data set [7] can be described thus: Binding affinity to pyridoxal-5'-phosphate assessed as formation of PLP-aldoxime at 5 mM after 1 hr by UV/vis spectroscopy. In short, it runs like this:
as §1

Data set [8] addresses T3, Alanine racemase (Geobacillus stearothermophilus) (UniProt P10724).
T3 sequence (whole entry): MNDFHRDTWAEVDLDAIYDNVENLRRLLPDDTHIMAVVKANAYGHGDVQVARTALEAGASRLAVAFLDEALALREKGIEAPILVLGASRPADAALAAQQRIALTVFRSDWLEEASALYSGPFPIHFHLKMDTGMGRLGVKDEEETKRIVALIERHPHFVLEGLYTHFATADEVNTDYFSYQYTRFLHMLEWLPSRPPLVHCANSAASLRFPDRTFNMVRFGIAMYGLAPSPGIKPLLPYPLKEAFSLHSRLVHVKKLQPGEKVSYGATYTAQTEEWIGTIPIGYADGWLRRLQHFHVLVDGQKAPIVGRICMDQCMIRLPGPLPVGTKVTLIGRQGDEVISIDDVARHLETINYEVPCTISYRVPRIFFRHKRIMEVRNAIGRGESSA
In words: Inhibition of Bacillus stearothermophilus alanine racemase assessed as formation of L-alanine at 5 mM in phosphate buffer of pH 8 treated for 15 to 20 mins before addition of substrate by HPLC analysis in presence of 10 uM PLP. In short, it runs like this:
as §2

Data set [9] addresses T4, Serine racemase (Mus musculus, UniProt Q9QZX7).
T4 sequence (Q9QZX7 whole entry): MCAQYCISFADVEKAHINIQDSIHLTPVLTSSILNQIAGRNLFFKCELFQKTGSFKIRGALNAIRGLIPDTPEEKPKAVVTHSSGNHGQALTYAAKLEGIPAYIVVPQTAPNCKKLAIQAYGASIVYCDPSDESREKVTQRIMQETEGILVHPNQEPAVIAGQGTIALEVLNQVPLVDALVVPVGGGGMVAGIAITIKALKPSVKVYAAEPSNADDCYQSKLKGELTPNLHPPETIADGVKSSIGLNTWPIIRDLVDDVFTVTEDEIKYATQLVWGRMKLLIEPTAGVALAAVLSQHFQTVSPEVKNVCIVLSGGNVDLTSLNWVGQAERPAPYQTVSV
In words: Inhibition of mouse recombinant serine racemase expressed in Escherichia coli MC1061 assessed as formation of D-serine after 30 mins by HPLC analysis. In short, it runs like this:
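Mouse SR (E. coli MC1061, arabinose-induced, three-step chromatography, ~90% pure) incubated in pH 8.0 buffer with 10 μM PLP, 1 mM ATP, 1 mM MgCl2, 5 mM DTT. Screening used 5 mM L-serine and 5 mM test compound; IC50 runs varied inhibitor at 5 mM L-serine. 30 min at 37 C, stopped with 0.3 M HClO4; D-serine quantified by HPLC. Duplicate or triplicate runs.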

Data set [10] deals with T5, Serine racemase (Mus musculus) (UniProt Q9QZX7).
T5 sequence (whole entry): T4 sequence (Q9QZX7 whole entry)
In words: Inhibition of mouse recombinant serine racemase expressed in Escherichia coli MC1061 assessed as formation of D-serine at 5 mM in phosphate buffer of pH 8 treated for 15 to 20 mins before addition of substrate by HPLC analysis in presence of 10 uM PLP.

For data set [11], the target named is T5, Serine racemase (Mus musculus). Description: Inhibition of mouse recombinant serine racemase expressed in Escherichia coli MC1061 assessed as formation of D-serine at 5 mM treated for 15 to 20 mins before addition of substrate by HPLC analysis in presence of increasing concentration of PLP.
A short description of data set [12]: Binding affinity to pyridoxal-5'-phosphate assessed as formation of syn- and anti-PLP-aldoxime by NMR spectroscopy. In short, it runs like this:
as §3

Data set [13] has as its target T5, Serine racemase (Mus musculus). In words: Inhibition of mouse recombinant serine racemase expressed in Escherichia coli MC1061 assessed as formation of D-serine at 5 mM after 30 mins by HPLC analysis in presence of 5 fold molar excess of MgCl2 over compound.
Data set [14] deals with T1, Serine racemase (Homo sapiens). Description: Inhibition of human recombinant serine racemase assessed as formation of D-serine at 5 mM treated for 15 to 20 mins before addition of substrate by HPLC analysis in presence of increasing concentration of PLP.
The nature of data set [15]: Chemical stability assessed as hydrolysis-associated hydroxylamine formation at 0.05 mM after 1 hr in phosphate buffer of pH 7.4. Conditions: pH 7.4, 1 h, 50 µM. It is filed as physicochemical. In short, it runs like this:
(§5)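 Compound at 0.5 mM or 0.05 mM, diluted from fresh 10 mM stocks, held in 100 mM phosphate buffer pH 8.0 or 7.4 at room temperature for 0, 30 or 60 min. Picrylsulfonic acid then added; released hydroxylamine read as absorbance at 494 nm 15 min later.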

The target of data set [16] is T4, Serine racemase. In words: Inhibition of mouse recombinant serine racemase expressed in Escherichia coli MC1061 assessed as formation of D-serine after 30 mins by Linewaver-burk and Eadie-Hofstee plot analysis. The procedure, abridged: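 Mouse SR racemization at varied L-serine and inhibitor concentrations, pH 8.0, 10 μM PLP, 30 min at 37 C. End-point HPLC measured D-serine peak area relative to a glycine internal standard, in triplicate. Global nonlinear fit followed by linear transformation.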

The nature of data set [17]: Chemical stability assessed as hydrolysis-associated hydroxylamine formation at 0.05 mM after 1 hr in phosphate buffer of pH 8. It is filed as physicochemical. The settings on record: pH 8, 1 h, 50 µM. The procedure, abridged: as §5
Data set [18] can be described thus: Binding affinity to pyridoxal-5'-phosphate assessed as formation of PLP-aldoxime by ESI-MS analysis. In short, it runs like this:
as §4

Calls of active or inactive are those of the source. The rule behind the calls is not given here.

For the compound `N[C@@H](CC(=O)NO)C(=O)O`, the outcome in data set [1], in [4], in data set [5] and in data set [7] was Active. Moreover, the inhibition entry in data set [2] and in [8] was “inactive” throughout. In addition, the inhibition result in [3], in data set [6] and in data set [10] was “Active” in each case. In addition, at Serine racemase [9], the 50% inhibitory concentration (IC50) is 1300 µM.
As to `O=C(CC(=O)NO)NO` [MALONODIHYDROXAMIC ACID], the inhibition result in data set [11] and in data set [14] was “inactive” throughout. Moreover, the outcome in [12], in [7] and in data set [18] was Active. For the same compound, the inhibition result in [13] and in data set [10] was “Active” throughout. Further, the Stability entry in [15] and in data set [17] was “Unstable” in each case. Also, at Serine racemase [9], the concentration for half-maximal inhibition (IC50) is 370 µM. In addition, the Ki at Serine racemase [16] was found to be 417 µM.

For orientation: IC50 means the concentration needed to halve the response being measured. What is called Ki is the dissociation constant of the complex between target and ligand, obtained from inhibition or displacement.

The values are drawn from ChEMBL document CHEMBL1156073, “Hydroxamic acids as a novel family of serine racemase inhibitors: mechanistic analysis reveals different modes of interaction with the pyridoxal-5'-phosphate cofactor” (J Med Chem, 2009).
